Data set [1] concerns Plasmodium berghei. In words: Antiplasmodial activity against Plasmodium berghei ookinete form assessed as growth inhibition incubated for 22 hrs by GFP-based fluorescence microscopic analysis. It is filed as functional, organism-based.
Data set [2] deals with Plasmodium falciparum. In words: Antiplasmodial activity against late stage (IV/V) Plasmodium falciparum NF54 gametocytes transfected with GFP-LUC assessed as growth inhibition incubated for 72 hrs by mitotracker Red-CMXROS dye based fluorescence microscopic analysis. It is filed as functional, organism-based. Conditions: NF54, 72 h. Summed up: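 NF54 pfs16-LUC-GFP stage IV–V gametocytes (10% parasitaemia, 0.1% haematocrit) exposed to compound in 0.4% DMSO, three concentrations per log, for 72 h at 37°C under 5% CO2/5% O2/90% N2. MitoTracker Red CM-H2Xros then added for 16 h and viable gametocytes counted by imaging.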

Data set [3] relates to MRC5. In words: Antiproliferative activity against human MRC5 cells assessed as reduction in cell viability after 68 hrs by resazurin dye based fluorescence assay. Conditions: MRC5, 68 h. Summed up: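 MRC-5 fibroblasts plated overnight as monolayers, exposed to compound pre-diluted in MEM for 68 h. Resazurin then added (final 50 μM) for 3 h, fluorescence read at ex 528/em 590 nm. Signal converted to % inhibition against high- and no-inhibition controls. Plates accepted at Z' > 0.5.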
(Alamar Blue is a resazurin reagent that responds to reducing activity.)

Data set [4] can be described thus: Intrinsic clearance in Sprague-Dawley rat liver microsomes at 0.5 uM in presence of NADPH incubated upto 30 mins by UPLC-MS/MS analysis. Conditions: 0.5 h. It is filed as ADME, Microsome. The method in brief: (§1)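 Compound at 0.5 μM incubated with female CD1 mouse, male Sprague-Dawley rat or pooled human liver microsomes (0.5 mg/mL, 50 mM potassium phosphate, pH 7.4). Reaction started with excess NADPH. Samples taken at 0-30 min, quenched in acetonitrile, analysed by UPLC-MS/MS. Verapamil used as control, single time course.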
On the technique in general: Liver microsomes are vesicles of endoplasmic reticulum, rich in cytochrome P450 enzymes.

A short description of data set [5]: Intrinsic clearance in human liver microsomes at 0.5 uM in presence of NADPH incubated upto 30 mins by UPLC-MS/MS analysis. It is filed as ADME, Microsome. As to conditions: 0.5 h. Summed up:
as §1

Data set [6] is described as follows: Protein binding in CD1 mouse plasma measured after 5 hr by UPLC-MS/MS analysis based equilibrium dialysis method. It is filed as ADME, cell-free. As to conditions: CD1, mouse, read-out: PPB (converted). The method in brief: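 Equilibrium dialysis of female CD1 mouse plasma spiked at 10 μg/mL (12-14 kDa membrane) against isotonic buffer for 5 h at ~37°C with shaking. Unbound fraction taken as the buffer/plasma peak-area ratio by UPLC-MS/MS. n=6 replicates, run in triplicate.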
For orientation: In equilibrium dialysis free small molecules cross a membrane that holds back macromolecules.

In data set [7] the test system is Plasmodium berghei. Put plainly: Antiplasmodial activity against Plasmodium berghei ANKA infected in NMRI mouse assessed as reduction in parasitemia at 1 mg/kg, po QD for 4 days. It is filed as functional. Also on record: scale not given: the % may be the effect or the level left. As to conditions: time 4 day. Summed up:
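Female NMRI mice (n=3 per group, randomized, not blinded) infected with GFP-transfected P. berghei ANKA. Oral dosing once daily for 4 days in 10% DMSO/40% PEG400/50% water or HPMC suspension vehicle. Parasitaemia measured by flow cytometry on blood collected 96 h after infection. Mice watched for toxicity over 4 h post-dose each day.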

A short description of data set [8]: Half-life in Sprague-Dawley rat at 1 mg/kg, iv administered as bolus dose by UPLC-MS/MS analysis. It is filed as ADME, organism-based. As to conditions: in vivo, 1 mg/kg. The method in brief:
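Male Sprague Dawley rats (n=3/route) received an iv bolus solution at 1 mg free base/kg (5 mL/kg; 5% DMSO in saline). Blood sampled from 5 min to 30 or 48 h post-dose, mixed with two volumes water, frozen, then analysed by UPLC-MS/MS. Parameters derived from the blood concentration-time curve.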

Data set [9] concerns Plasmodium falciparum. In words: Antiplasmodial activity against drug resistant Plasmodium falciparum TM90C2A by [3H]hypoxanthine incorporation assay. It is filed as functional, organism-based. The method in brief: (§2)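 Strains (K1, W2, 7G8, TM90C2A, D6, V1/S resistant; NF54 sensitive) cultured by the Trager and Jensen method; EC50 determined in vitro from [3H]hypoxanthine incorporation.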

Data set [10] relates to Plasmodium falciparum. Put plainly: Antiplasmodial activity against drug resistant Plasmodium falciparum D6 by [3H]hypoxanthine incorporation assay. It is filed as functional, organism-based. Summed up: as §2
The test system of data set [11] is Plasmodium falciparum. In words: Antiplasmodial activity against drug resistant Plasmodium falciparum V1/S by [3H]hypoxanthine incorporation assay. It is filed as functional, organism-based. The method in brief: as §2
The nature of data set [12]: Volume of distribution at steady state in NMRI mouse at 1 mg/kg, iv administered as bolus dose by UPLC-MS/MS analysis. It is filed as ADME, organism-based. As to conditions: in vivo.
The nature of data set [13]: Half-life in NMRI mouse at 1 mg/kg, iv administered as bolus dose by UPLC-MS/MS analysis. Conditions: in vivo. It is filed as ADME, organism-based.
A short description of data set [14]: AUC in NMRI mouse at 3 mg/kg, po administered as gavage by UPLC-MS/MS analysis. Conditions: in vivo. It is filed as ADME, organism-based. Also on record: dose 3 mg/kg.
Data set [15] in a line: Tmax in NMRI mouse at 3 mg/kg, po administered as gavage by UPLC-MS/MS analysis. As to conditions: in vivo. It is filed as ADME, organism-based.
Data set [16] is described as follows: Cmax in Sprague-Dawley rat at 5 mg/kg, po administered via gavage by UPLC-MS/MS analysis. Also on record: route oral, dose 5 mg/kg. It is filed as ADME, organism-based. As to conditions: in vivo. The method in brief:
(§3)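 Male Sprague Dawley rats (n=3) gavaged with a solution at 5 mg free base/kg (10 mL/kg; 0.5% w/v HPMC, 0.4% v/v Tween 80, 0.5% v/v benzyl alcohol). Blood sampled at 5, 15, 30 min and 1, 2, 4, 6, 8, 24, 30, 48 h, diluted with two volumes water, analysed by UPLC-MS/MS.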

Data set [17] in a line: Tmax in Sprague-Dawley rat at 5 mg/kg, po administered via gavage by UPLC-MS/MS analysis. As to conditions: in vivo. It is filed as ADME, organism-based. Summed up:
as §3

Data set [18] is described as follows: AUC in Sprague-Dawley rat at 5 mg/kg, po administered via gavage by UPLC-MS/MS analysis. Also on record: dose 5 mg/kg. Conditions: in vivo. It is filed as ADME, organism-based. Summed up: as §3

pEC50: −log10 of the molar value.

Consider `O=C(NCCN1CCCC1)c1cc(-c2ccc(CN3CCOCC3)cc2)nc2ccc(F)cc12` [CABAMIQUINE], for which the pEC50 in data set [1] is 8.30; in data set [2] it was 7.62; in [3], 4.62; in [9], 9.40; in [10] it was 9.40; in [11] it was 9.15. The results for the CLH entry in [4] and in data set [5] were “<= 0.8 ml/min/g” and “<= 1.1 ml/min/g”, respectively. The fraction unbound at 5 h in data set [6] is 0.37. Also, the Activity in data set [7] amounted to 99.9%. For the same molecule, the t1/2 turned out to be 10 h in data set [8] and 16 h in data set [13]. The molecule also showed a distribution volume (Vdss) in data set [12] of 15 L/kg. The AUC is 2990 ng·h/mL in data set [14] and 3340 ng·h/mL in [18]. Moreover, the figures for the Tmax in data set [15] and in data set [17] were 1 h and 4 h, respectively. This molecule also had a maximum concentration (Cmax) in data set [16] of 180 ng/mL.

For orientation: pEC50 means the EC50 on a negative log10 scale, so that one unit is a factor of ten. Broadly, the Vdss is the apparent volume that relates the amount in the body to the concentration in plasma or blood. A word on the AUC: it is the area under the concentration-time curve, a measure of exposure. In general, Tmax refers to the time from dosing to the highest level. One may read the Cmax as the highest concentration seen after dosing.

Values taken from ChEMBL document CHEMBL4680079, “Discovery of a Quinoline-4-carboxamide Derivative with a Novel Mechanism of Action, Multistage Antimalarial Activity, and Potent in Vivo Efficacy” (J Med Chem, 2016).
